Experimental data published in ChEMBL document CHEMBL1132695, “2-(diethylamino)thieno1,3ŏxazin-4-ones as stable inhibitors of human leukocyte elastase” (J Med Chem, 1999).

Experiments:
[1] = The alkaline hydrolysis second order rate constant(K OH) of the compound; format: ADME
In short: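 Spectrophotometric hydrolysis in aqueous buffer pH 11.25 at 25 °C; loss of long-wavelength UV chromophore followed at 335 nm as first-order exponential decay. Compounds from DMSO stocks, final 15–20 μM, 5% DMSO final. Second-order rate constant kOH- calculated from first-order rates.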

Neutrophil elastase [2] = target: T1, Neutrophil elastase (Homo sapiens, UniProt P08246); assay: (§1) Inhibitory activity against human leukocyte elastase
T1 sequence (P08246 whole entry): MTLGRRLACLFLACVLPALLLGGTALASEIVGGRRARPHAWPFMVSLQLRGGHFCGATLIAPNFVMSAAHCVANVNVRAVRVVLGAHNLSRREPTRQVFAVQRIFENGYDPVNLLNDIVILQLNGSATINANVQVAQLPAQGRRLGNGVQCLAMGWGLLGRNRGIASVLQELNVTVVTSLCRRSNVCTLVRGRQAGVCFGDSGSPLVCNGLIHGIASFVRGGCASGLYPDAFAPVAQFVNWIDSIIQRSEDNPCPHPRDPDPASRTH
In short: (§2)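 Elastase purified from human leukocytes by affinity chromatography; enzyme stock diluted into 50 mM sodium phosphate, 500 mM NaCl, pH 7.8. Substrate Suc-Ala-Ala-Pro-Val-pNA at 100 μM final (1.3 Km); inhibitor in DMSO added to cuvette. Progress-curve method at 25 °C, at least five inhibitor concentrations for oxazinones (single 2 μM for thiazinones); curves fitted for kobs, giving Kd, Ki, kon (acylation) and koff (deacylation).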

Neutrophil elastase [3] = target: T1, Neutrophil elastase; assay: as §1; in short: as §2; remark: listed apart in the source
[4] = target: T2, Neutrophil elastase (Homo sapiens) (UniProt P08246); assay: Koff was the deacylation association equilibrium rate constant of a competitive inhibition human leukocyte elastase(HLE).; in short: as §2
T2 sequence (whole entry): T1 sequence (P08246 whole entry)

[5] = target: T2, Neutrophil elastase (Homo sapiens); assay: Kon was the acylation association equilibrium rate constant of a competitive inhibition of human leukocyte elastase(HLE).; in short: as §2
[6] = The alkaline hydrolysis second order rate constant(K OH) taken as log K.
Neutrophil elastase [7] = target: T1, Neutrophil elastase; assay: as §1; in short: as §2; remark: listed apart in the source

Work on `CCN(CC)c1nc2scc(C(C)C)c2c(=O)o1` yielded a K [1] of 0.054 M⁻¹ s⁻¹, a Ki (Neutrophil elastase [2]) of 0.0132 µM and a Ki (Neutrophil elastase [3]) of 0.013 µM. The k off [4] was 0.00013 s⁻¹, the k on [5] was 10000 M⁻¹ s⁻¹ and the Log K [6] was -1.27.

`CCN(CC)c1nc2sc3c(c2c(=O)o1)CCC3` showed a K [1] of 0.094 M⁻¹ s⁻¹, a Ki (Neutrophil elastase [2]) of 0.0126 µM and a Ki (Neutrophil elastase [3]) of 0.013 µM. The k off [4] was 4.5e-05 s⁻¹, the k on [5] was 3600 M⁻¹ s⁻¹ and the Log K [6] was -1.03.

For `CCN(CC)c1nc2sccc2c(=O)o1`, the K [1] was 0.12 M⁻¹ s⁻¹, the Ki (Neutrophil elastase [2]) was 0.257 µM and the Ki (Neutrophil elastase [3]) was 0.26 µM. For the same compound, the k off [4] was 0.00014 s⁻¹, the k on [5] was 530 M⁻¹ s⁻¹ and the Log K [6] was -0.91.

For `CCN(CC)c1nc2sc3c(c2c(=O)o1)C(C)CCC3` (stereo not drawn), the K [1] was 0.039 M⁻¹ s⁻¹, the Ki (Neutrophil elastase [2]) was 0.204 µM and the Ki (Neutrophil elastase [3]) was 0.21 µM. The k off [4] was 1.3e-05 s⁻¹, the k on [5] was 63 M⁻¹ s⁻¹ and the Log K [6] was -1.41.

`CCN(CC)c1nc2ccsc2c(=O)o1` showed a K [1] of 0.11 M⁻¹ s⁻¹, a Ki (Neutrophil elastase [3]) of 0.13 µM and a k off [4] of 4.3e-05 s⁻¹. The k on [5] was 330 M⁻¹ s⁻¹, the Ki (Neutrophil elastase [7]) was 0.132 µM and the Log K [6] was -0.95.

Work on `CCN(CC)c1nc2scc(C)c2c(=O)o1` yielded a K [1] of 0.073 M⁻¹ s⁻¹, a Ki (Neutrophil elastase [2]) of 0.447 µM and a Kd (Neutrophil elastase [3]) of 5.5 µM. The Ki (Neutrophil elastase [3]) was 0.45 µM, the k off [4] was 6.4e-05 s⁻¹ and the k on [5] was 140 M⁻¹ s⁻¹. For the same compound, the Log K [6] was -1.14.

`CCN(CC)c1nc2sc(C(N)=O)c(C)c2c(=O)o1` gave a K [1] of 0.4 M⁻¹ s⁻¹, a Ki (Neutrophil elastase [2]) of 0.0912 µM and a Kd (Neutrophil elastase [3]) of 0.62 µM. For the same compound, the Ki (Neutrophil elastase [3]) was 0.091 µM, the k off [4] was 0.00036 s⁻¹ and the k on [5] was 4000 M⁻¹ s⁻¹. It also gave a Log K [6] of -0.4.

With `CCN(CC)c1nc2sc3ccccc3c2c(=O)o1` the K [1] was 0.075 M⁻¹ s⁻¹, the Ki (Neutrophil elastase [2]) was 0.00575 µM and the Ki (Neutrophil elastase [3]) was 0.0058 µM. It also gave a k off [4] of 5.5e-05 s⁻¹, a k on [5] of 9500 M⁻¹ s⁻¹ and a Log K [6] of -1.13.

Compound `CCN(CC)c1nc2ccccc2c(=O)o1` has a K [1] of 5.9 M⁻¹ s⁻¹, a Ki (Neutrophil elastase [2]) of 0.302 µM and a Ki (Neutrophil elastase [3]) of 0.31 µM. It also gave a k off [4] of 0.00079 s⁻¹, a k on [5] of 2600 M⁻¹ s⁻¹ and a Log K [6] of 0.77.

`CCN(CC)c1nc2sc3c(c2c(=O)o1)CCCCC3` showed a K [1] of 0.038 M⁻¹ s⁻¹, a Ki (Neutrophil elastase [2]) of 0.0437 µM and a Ki (Neutrophil elastase [3]) of 0.044 µM. For the same compound, the k off [4] was 4.3e-05 s⁻¹, the k on [5] was 990 M⁻¹ s⁻¹ and the Log K [6] was -1.42.

Compound `CCN(CC)c1nc2sc3c(c2c(=O)o1)CCCC3` has a K [1] of 0.032 M⁻¹ s⁻¹, a Ki (Neutrophil elastase [2]) of 0.0126 µM and a Ki (Neutrophil elastase [3]) of 0.013 µM. For the same compound, the k off [4] was 3.2e-05 s⁻¹, the k on [5] was 2500 M⁻¹ s⁻¹ and the Log K [6] was -1.49.
